Data from ChEMBL document CHEMBL4610058, “Mariannamides A and B, new cyclic octapeptides isolated from Mariannaea elegans NBRC102301” (2020).
Active and inactive are the calls of the source. The rule behind the calls is not given here. Where a SMILES comes first, the peptide text is derived from it.

Key:
Escherichia coli = assay: Antimicrobial activity against Escherichia coli U541 assessed as diameter of inhibition zone measured after 24 hrs by disc diffusion assay; assay type: functional
Outline: (§1)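 Bacteria grown in Mueller Hinton broth at 37 °C for 24 h and adjusted to 0.5 McFarland. 6 mm paper discs loaded with 2 µg compound (20 µL) placed on Mueller Hinton agar spread with the suspension, then incubated 37 °C for 24 h. Inhibition-zone diameter measured including the disc. Blank 5% DMSO discs as negative control. Triplicate.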

Cryptococcus neoformans = assay: Antimicrobial activity against Cryptococcus neoformans IFM 40215 assessed as diameter of inhibition zone measured after 24 hrs by disc diffusion assay; assay type: functional
Outline: (§2)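 Yeasts pre-cultured on YPD agar at 37 °C for 24 h, suspended in Mueller Hinton broth and adjusted to 0.5 McFarland. 6 mm discs carrying 2 µg compound (20 µL) laid on Mueller Hinton agar spread with the fungal suspension, then incubated 37 °C for 24 h. Zone diameter read including the disc. 5% DMSO discs as negative control. Triplicate.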

Staphylococcus aureus = assay: Antimicrobial activity against methicillin-resistant Staphylococcus aureus N315 measured after 24 hrs by disc diffusion method; assay type: functional, organism-based
Outline: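 Disc diffusion on Müller Hinton agar. MRSA N315 grown in Müller Hinton broth at 37 °C for 24 h, then adjusted to McFarland 0.5. Sterile 6 mm paper discs loaded with 20 µL (2 µg) of compound. Incubation at 37 °C for 24 h. Read-out is inhibition zone diameter including the disc. Negative control was discs with 5% DMSO. Triplicate; mean ± S.E.M.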

Bacillus subtilis = assay: Antimicrobial activity against Bacillus subtilis HA101 measured after 24 hrs by disc diffusion method; assay type: functional, organism-based; outline: as §1
Enterococcus faecalis = assay: Antimicrobial activity against Enterococcus faecalis JCM7783 measured after 24 hrs by disc diffusion method; assay type: functional, organism-based; outline: as §1
[1] = test system: Meyerozyma guilliermondii; assay: Antimicrobial activity against Candida guilliermondii TIMM 0260 measured after 24 hrs by disc diffusion method; assay type: functional, organism-based; outline: as §2
Candida parapsilosis = assay: Antimicrobial activity against Candida parapsilosis IFM 40218 measured after 24 hrs by disc diffusion method; assay type: functional, organism-based; outline: as §2
Candida albicans = assay: Antimicrobial activity against Candida albicans IFM 40213 measured after 24 hrs by disc diffusion method; assay type: functional, organism-based; outline: as §2
[Candida] auris = Antimicrobial activity against Candida auris JCM 15448 measured after 24 hrs by disc diffusion method; assay type: functional, organism-based; settings: Candidozyma auris; outline: as §2
Nakaseomyces glabratus = assay: Antimicrobial activity against Candida glabrata IFM 40217 measured after 24 hrs by disc diffusion method; assay type: functional, organism-based; outline: as §2
C2C12 [2] = assay: Upregulation of SIRT1 mRNA expression in mouse C2C12 cells at 50 uM measured after 24 hrs by qRT-PCR analysis; assay type: functional, cell-based
Outline: (§3)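 C2C12 seeded at 2×10^5 cells/well, grown to 90% confluence, then differentiated 2 days in DMEM with 2% horse serum. Treated 24 h with compound (10–50 µM), DMSO, or resveratrol 50 µM (positive control). SIRT1 mRNA measured by qRT-PCR (40 cycles, 95/60 °C), GAPDH reference, ΔΔCt vs DMSO. Triplicate; mean ± S.E.M.; one-way ANOVA with Tukey.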

C2C12 [3] = assay: Upregulation of SIRT1 mRNA expression in mouse C2C12 cells at 50 uM measured after 24 hrs by qRT-PCR analysis relative to control; assay type: functional; outline: as §3

CC[C@H](C)[C@@H]1NC(=O)[C@H](CC(C)C)NC(=O)[C@@H]2CCCN2C(=O)[C@@H]2CCCN2C(=O)[C@H](CC(C)C)NC(=O)[C@H](C(C)C)NC(=O)[C@H](C(C)C)NC(=O)[C@@H]2CCCN2C1=O (cyclo(IPVVLPPL))
Activity (Escherichia coli): inactive
Activity (Cryptococcus neoformans): inactive
Activity (Staphylococcus aureus): inactive
Activity (Bacillus subtilis): inactive
Activity (Enterococcus faecalis): inactive
Activity [1]: inactive
Activity (Candida parapsilosis): inactive
Activity (Candida albicans): inactive
Activity ([Candida] auris): inactive
Activity (Nakaseomyces glabratus): inactive

Oc1ccc(/C=C/c2cc(O)cc(O)c2)cc1
Activity (C2C12 [2]): Active

CC[C@H](C)[C@@H]1NC(=O)[C@H](C(C)C)NC(=O)[C@@H]2CCCN2C(=O)[C@H]([C@@H](C)CC)NC(=O)[C@H](CC(C)C)NC(=O)[C@@H]2CCCN2C(=O)[C@@H]2CCCN2C(=O)[C@H](CC(C)C)NC1=O (cyclo(ILPPLIPV))
fold change (FC) (C2C12 [3]): 1.5
diameter of the inhibition zone (DIZ) (Escherichia coli): 9.4 mm
diameter of the inhibition zone (DIZ) (Cryptococcus neoformans): 7.7 mm
